Data taken from ChEMBL document CHEMBL1165950, “Design and synthesis of new potent anticancer pyrazoles with high FLT3 kinase inhibitory selectivity” (Bioorg Med Chem, 2010).

Tests used:
Format in all cases: functional
UACC-62 = assay: Cytotoxicity against human UACC62 cells assessed as cell growth at 100 nM after 48 hrs by sulforhodamine B assay; conditions: UACC-62, 48 h, read-out: Activity
SNB-19 = assay: Cytotoxicity against human SNB19 cells assessed as cell growth at 10 uM after 48 hrs by sulforhodamine B assay; conditions: SNB-19, 48 h, read-out: Activity
A549 = assay: Cytotoxicity against human A549 cells assessed as cell growth at 1 uM after 48 hrs by sulforhodamine B assay; conditions: A549, 48 h, read-out: Activity
In short: (§1)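 NCI-60 five-dose screen. Cells were grown in RPMI 1640 with 5% FBS and 2 mM L-glutamine, plated at 5000–40,000 cells/well and preincubated for 24 h. Time-zero plates were TCA-fixed. DMSO-solubilized drug was added at five concentrations (10-fold or ½-log serial dilutions) for 48 h at 37 °C, 5% CO2. Cells were TCA-fixed, stained with 0.4% SRB and read at 515 nm. Percent growth used time-zero, control and test absorbances.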

MDA-MB-435 = assay: Cytotoxicity against human MDA-MB-435 cells assessed as cell growth at 0.001 uM after 48 hrs by sulforhodamine B assay; conditions: MDA-MB-435, 48 h, read-out: Activity
SK-MEL-28 = assay: Cytotoxicity against human SK-MEL-28 cells assessed as cell growth at 10 uM; conditions: read-out: Activity
In short: (§2)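 NCI-60 screen: cells grown in RPMI 1640 with 5% FBS and 2 mM L-glutamine, plated at 5000–40,000 cells/well according to doubling time, and preincubated 24 h at 37 °C, 5% CO2. The single 10 µM dose (DMSO stock) was added, then incubated 48 h. Cells were TCA-fixed and stained with 0.4% SRB, read at 515 nm, and growth % calculated against time-zero and control plates.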

SW-620 = assay: Cytotoxicity against human SW620 cells assessed as cell growth at 10 uM after 48 hrs by sulforhodamine B assay; conditions: SW-620, 48 h, read-out: Activity
SF-268 = assay: Cytotoxicity against human SF268 cells assessed as cell growth at 1 uM after 48 hrs by sulforhodamine B assay; conditions: SF-268, 48 h, read-out: Activity
[1] = Cytotoxicity against human Hs 578T cells assessed as cell growth at 0.01 uM after 48 hrs by sulforhodamine B assay; conditions: read-out: Activity
UACC-257 [2] = assay: Cytotoxicity against human UACC257 cells assessed as cell growth at 0.01 uM after 48 hrs by sulforhodamine B assay; conditions: UACC-257, 48 h, read-out: Activity
IGROV-1 = assay: Cytotoxicity against human IGROV1 cells assessed as cell growth at 1 uM after 48 hrs by sulforhodamine B assay; conditions: IGROV-1, 48 h, read-out: Activity
NCI/ADR-RES [3] = assay: Cytotoxicity against human NCI/ADR-RES cells assessed as cell growth at 0.01 uM after 48 hrs by sulforhodamine B assay; conditions: read-out: Activity
NCI-H322M [4] = assay: Cytotoxicity against human NCI-H322M cells assessed as cell growth at 0.01 uM after 48 hrs by sulforhodamine B assay; conditions: read-out: Activity
MDA-MB-468 = assay: Cytotoxicity against human MDA-MB-468 cells assessed as cell growth at 0.001 uM after 48 hrs by sulforhodamine B assay; conditions: MDA-MB-468, 48 h, read-out: Activity
NCI/ADR-RES [5] = assay: Growth inhibition of human NCI/ADR-RES cells after 48 hrs by sulforhodamine B assay; conditions: for CC50: read-out: LC50 (the source's name)
In short: (§3)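 NCI 60-cell screen, five-dose mode. Cells grown in RPMI 1640 with 5% FBS and 2 mM L-glutamine and plated at 5000-40,000 cells/well according to doubling time. After 24 h preincubation, a Tz plate was TCA-fixed. Five concentrations (10-fold or 1/2 log dilutions) were applied for 48 h at 37 °C. SRB staining read at 515 nm. IC50 taken from [(Ti-Tz)/(C-Tz)]×100 = 50.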

MCF7 = assay: Cytotoxicity against human MCF7 cells assessed as cell growth at 10 uM; conditions: read-out: Activity; in short: as §2
M14 = assay: Cytotoxicity against human M14 cells assessed as cell growth at 0.001 uM after 48 hrs by sulforhodamine B assay; conditions: M14, 48 h, read-out: Activity
NCI-H226 = assay: Cytotoxicity against human NCI-H226 cells assessed as cell growth at 0.001 uM after 48 hrs by sulforhodamine B assay; conditions: NCI-H226, 48 h, read-out: Activity
SF-295 [6] = assay: Growth inhibition of human SF295 cells after 48 hrs by sulforhodamine B assay; conditions: SF-295, 48 h; for CC50: read-out: LC50 (the source's name); in short: as §3
SK-MEL-5 = assay: Cytotoxicity against human SK-MEL-5 cells assessed as cell growth at 10 uM after 48 hrs by sulforhodamine B assay; conditions: SK-MEL-5, 48 h, read-out: Activity
BT-549 = assay: Cytotoxicity against human BT549 cells assessed as cell growth at 1 uM after 48 hrs by sulforhodamine B assay; conditions: BT-549, 48 h, read-out: Activity; in short: as §1
UACC-257 [7] = assay: Cytotoxicity against human UACC257 cells assessed as cell growth at 10 uM; conditions: read-out: Activity; in short: as §2
ACHN = assay: Cytotoxicity against human ACHN cells assessed as cell growth at 1 uM after 48 hrs by sulforhodamine B assay; conditions: read-out: Activity; in short: as §1
UACC-257 [8] = assay: Growth inhibition of human UACC257 cells after 48 hrs by sulforhodamine B assay; conditions: UACC-257, 48 h; for CC50: read-out: LC50 (the source's name); in short: as §3
MDA-MB-231 = assay: Cytotoxicity against human MDA-MB-231 cells assessed as cell growth at 1 uM after 48 hrs by sulforhodamine B assay; conditions: MDA-MB-231, 48 h, read-out: Activity
HCT-15 = assay: Cytotoxicity against human HCT15 cells assessed as cell growth at 10 uM; conditions: read-out: Activity
In short: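 Single-dose NCI-60 screen at 10 µM. Cells were grown in RPMI 1640 with 5% FBS and 2 mM L-glutamine, then treated for 48 h at 37 °C. Protein was measured by SRB staining with absorbance at 515 nm. Percentage growth was recorded, and inhibition percentage was calculated as 100 minus growth percentage.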

NCI-H322M [9] = assay: Growth inhibition of human NCI-H322M cells after 48 hrs by sulforhodamine B assay; conditions: for CC50: read-out: LC50 (the source's name); in short: as §3
SF-295 [10] = assay: Cytotoxicity against human SF295 cells assessed as cell growth at 0.001 uM after 48 hrs by sulforhodamine B assay; conditions: SF-295, 48 h, read-out: Activity
TK-10 = assay: Cytotoxicity against human TK10 cells assessed as cell growth at 1 uM after 48 hrs by sulforhodamine B assay; conditions: TK-10, 48 h, read-out: Activity
NCI-H522 = assay: Cytotoxicity against human NCI-H522 cells assessed as cell growth at 100 nM after 48 hrs by sulforhodamine B assay; conditions: NCI-H522, 48 h, read-out: Activity
LOX IMVI = assay: Cytotoxicity against human LOXIMVI cells assessed as cell growth at 100 nM after 48 hrs by sulforhodamine B assay; conditions: read-out: Activity

SMILES | growth at 0.1 µM (UACC-62) | growth at 10 µM (SNB-19) | growth at 1 µM (A549) | growth at 0.001 µM (MDA-MB-435) | growth at 10 µM (SK-MEL-28) | growth at 10 µM (SW-620) | growth at 1 µM (SF-268) | growth at 0.01 µM [1] | growth at 0.01 µM (UACC-257 [2]) | growth at 1 µM (IGROV-1) | growth at 0.01 µM (NCI/ADR-RES [3]) | growth at 0.01 µM (NCI-H322M [4]) | growth at 0.001 µM (MDA-MB-468) | GI50 (NCI/ADR-RES [5]) | TGI (NCI/ADR-RES [5]) | CC50 (NCI/ADR-RES [5]) | growth at 10 µM (MCF7) | growth at 0.001 µM (M14) | growth at 0.001 µM (NCI-H226) | GI50 (SF-295 [6]) | further results
COc1cc(C)cc(-c2c(-c3ccnc(-c4ccc(N(C)C)cc4)c3)cnn2CC#N)c1 | 37% | 35% | 5% | 88% | 42.1% | 11% | 24% | 58% | 38% | 9% | 80% | 83% | 93% | 0.0479 µM | > 100 µM | > 100 µM | 2.45% | 95% | 95% | 0.0529 µM | TGI (SF-295 [6]): 0.315 µM; CC50 (SF-295 [6]): > 100 µM; growth at 10 µM (SK-MEL-5): -39%; growth at 1 µM (BT-549): -29%; growth at 10 µM (UACC-257 [7]): 83.8%; growth at 1 µM (ACHN): 19%; GI50 (UACC-257 [8]): 0.0359 µM; TGI (UACC-257 [8]): > 100 µM; CC50 (UACC-257 [8]): > 100 µM; growth at 1 µM (MDA-MB-231): 17%; growth at 10 µM (HCT-15): 8.33%; GI50 (NCI-H322M [9]): 0.331 µM; TGI (NCI-H322M [9]): > 100 µM; CC50 (NCI-H322M [9]): > 100 µM; growth at 0.001 µM (SF-295 [10]): 83%; growth at 1 µM (TK-10): 31%; growth at 0.1 µM (NCI-H522): -47%; growth at 0.1 µM (LOX IMVI): 19%
COc1cc(C)cc(-c2c(-c3ccnc(-c4ccc(C(C)=O)cc4)c3)cnn2CC#N)c1 | 89% | 66% | 25% | 100% | 62% | 14% | 15% | 98% | 81% | 23% | 91% | 95% | 92% | 2.87 µM | > 100 µM | > 100 µM | 21.9% | 95% | 100% | 5.84 µM | TGI (SF-295 [6]): > 100 µM; CC50 (SF-295 [6]): > 100 µM; growth at 10 µM (SK-MEL-5): -35%; growth at 1 µM (BT-549): 17%; growth at 10 µM (UACC-257 [7]): 92.8%; growth at 1 µM (ACHN): 21%; GI50 (UACC-257 [8]): 5.24 µM; TGI (UACC-257 [8]): > 100 µM; CC50 (UACC-257 [8]): > 100 µM; growth at 1 µM (MDA-MB-231): 21%; growth at 10 µM (HCT-15): 53.3%; GI50 (NCI-H322M [9]): > 100 µM; TGI (NCI-H322M [9]): > 100 µM; CC50 (NCI-H322M [9]): > 100 µM; growth at 0.001 µM (SF-295 [10]): 98%; growth at 1 µM (TK-10): 43%; growth at 0.1 µM (NCI-H522): 76%; growth at 0.1 µM (LOX IMVI): 85%
